According to ChEMBL document CHEMBL2176909, “Kaurenoic acid from Sphagneticola trilobata Inhibits Inflammatory Pain: effect on cytokine production and activation of the NO-cyclic GMP-protein kinase G-ATP-sensitive potassium channel signaling pathway” (J Nat Prod, 2012):
The source made the active and inactive calls.

How the values were obtained:
Mus musculus [1] = experiment: Hepatotoxicity in Swiss mouse assessed as change in plasma ALT level at 2.5 mg/kg, po for 7 days measured over 7 days relative to vehicle-treated control; assay type: toxicity, organism-based; set-up: dose 2.5 mg/kg, route oral; conditions: in vivo, 168 h
Method in brief: (§1)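 Mice dosed po daily for 7 days: vehicle (2% DMSO/saline or Tris/HCl pH 8.0), 10 mg/kg, or indomethacin 2.5 mg/kg. Heparinized blood is drawn under terminal anesthesia, and plasma AST and ALT are measured with a diagnostic kit. n = 8.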

Mus musculus [2] = experiment: Hepatotoxicity in Swiss mouse assessed as change in plasma AST level at 2.5 mg/kg, po for 7 days measured over 7 days relative to vehicle-treated control; assay type: toxicity, organism-based; set-up: dose 2.5 mg/kg, route oral; conditions: in vivo, 168 h; method in brief: as §1
Mus musculus [3] = experiment: Antinociceptive activity in Swiss mouse assessed as inhibition of PBQ-induced writhing at 5 mg/kg, ip administered 30 mins prior to PBQ challenge; assay type: functional, organism-based; set-up: dose 5 mg/kg
Mus musculus [4] = experiment: Gastrointestinal toxicity in Swiss mouse assessed as increase in stomach MPO activity at 2.5 mg/kg, po for 7 days measured over 7 days relative to vehicle-treated control; assay type: organism-based; set-up: dose 2.5 mg/kg, route oral; conditions: in vivo, 168 h
Method in brief: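 Mice dosed po daily for 7 days: vehicle (2% DMSO/saline or Tris/HCl pH 8.0), 10 mg/kg, or indomethacin 2.5 mg/kg. Stomach is homogenized in 50 mM phosphate buffer pH 6.0 with 0.5% HTAB. Supernatant is reacted with o-dianisidine/H2O2 and read at 450 nm. Results expressed as neutrophils ×10^4/mg tissue from a neutrophil standard curve. n = 8.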

Mus musculus [5] = experiment: Antihyperalgesic activity in carrageenan-induced mechanical hyperalgesia Swiss mouse model assessed as paw withdrawal latency at 5 mg/kg, ip administered 40 mins prior to challenge by electronic pressure-meter test; assay type: functional, organism-based; set-up: dose 5 mg/kg
Method in brief: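 Male Swiss mice dosed po (1–10 mg/kg, 2% DMSO in saline) 30 min before intraplantar carrageenin (100 μg/paw). Control indomethacin 5 mg/kg ip given 40 min before. Electronic pressure-meter readings at 1, 3 and 5 h, mean of three. Δ withdrawal threshold (g) is the post-stimulus reading minus zero-time. n = 5.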

Mus musculus [6] = experiment: Antinociceptive activity in Swiss mouse assessed as inhibition of acetic acid-induced writhing at 5 mg/kg, ip administered 30 mins prior to acetic acid challenge; assay type: functional, organism-based; set-up: dose 5 mg/kg

COc1ccc2c(c1)c(CC(=O)O)c(C)n2C(=O)c1ccc(Cl)cc1 [INDOMETHACIN]
Activity (Mus musculus [1]): Toxic
Activity (Mus musculus [2]): Toxic
inhibition (Mus musculus [3]): Active
Activity (Mus musculus [4]): Toxic
Activity (Mus musculus [5]): Active
inhibition (Mus musculus [6]): Active
